Drawing on ChEMBL document CHEMBL1177856, “Synthesis and cytotoxic activity of fluorinated analogues of Goniothalamus lactones. Impact of fluorine on oxidative processes” (Eur J Med Chem, 2010), this text covers IC50 for five molecules.

Assay [1] has as its system KB. Nature of the assay: Cytotoxicity against human KB cells after 24 hrs. The class given is functional, cell-based. The essentials:
(§1)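 Cell growth inhibition assay on human cancer lines KB, MCF-7, HT29, HepG2 and A549. IC50 is defined as the concentration that inhibits cell growth by 50%.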

Assay [2] relates to MCF7. Nature of the assay: Cytotoxicity against human MCF7 cells after 24 hrs. In kind it is functional, cell-based. As to conditions: MCF7, 24 h. The essentials: as §1
In assay [3] the test system is HT-29. Nature of the assay: Cytotoxicity against human HT-29 cells after 24 hrs. As to conditions: HT-29, 24 h. The class given is functional, cell-based. The essentials: as §1
In assay [4] the test system is HepG2. Nature of the assay: Cytotoxicity against human HepG2 cells after 24 hrs. The class given is functional, cell-based. The conditions noted are these: HepG2, 24 h. Summed up:
as §1

Assay [5] concerns A549. In words: Cytotoxicity against human A549 cells after 24 hrs. The conditions noted are these: A549, 24 h. The class given is functional, cell-based. The essentials: as §1
The test system of assay [6] is KB. In words: Cytotoxicity against human KB cells after 24 hrs.
In assay [7] the test system is A549. In words: Cytotoxicity against human A549 cells after 24 hrs. As to conditions: A549, 24 h.
Assay [8] relates to MCF7. Nature of the assay: Cytotoxicity against human MCF7 cells after 24 hrs. The conditions noted are these: MCF7, 24 h.
In assay [9] the test system is HepG2. In words: Cytotoxicity against human HepG2 cells after 24 hrs. As to conditions: HepG2, 24 h.
In assay [10] the test system is HT-29. In words: Cytotoxicity against human HT-29 cells after 24 hrs. The conditions noted are these: HT-29, 24 h.
Another assay relates to P388. Nature of the assay: Cytotoxicity against mouse P388 cells. The class given is functional, cell-based.
For another assay, the system named is WEHI-164. In words: Cytotoxicity against mouse WEHI164 cells. The class given is functional, cell-based.
The nature of assay [11]: Cytotoxicity against human Hep3B cells. The class given is functional, cell-based, Hep 3B2.
Another assay concerns MDA-MB-231. In words: Cytotoxicity against human MDA-MB-231 cells. In kind it is functional, cell-based.

A value given as a limit tells only on which side of the number the result lay.

Consider `O=C1C=C[C@H](O)[C@H]([C@H](O)[C@H](OC(=O)/C=C/C(F)(F)F)c2ccccc2)O1`, for which the concentration for half-maximal inhibition (IC50) came to 1.4 µM in the assay with KB [1]; 1.6 µM in the assay with MCF7 [2]; 4.5 µM in the assay with HT-29 [3]; 1.8 µM in the assay on HepG2 [4]; 3 µM in the assay with A549 [5].
Consider `O=C1C=CCC(/C=C/C(F)(F)F)O1` (racemic), for which the IC50 with KB [6], with A549 [7], in the assay on MCF7 [8], with HepG2 [9] and in the assay on HT-29 [10] was over 10 µM in each case.
Take `O=C1C=CCC(/C=C/c2ccccc2)O1` (racemic): the IC50 in the assay with KB [1] stood at 3 µM; in the assay with MCF7 [2], 3.5 µM; in the assay with HT-29 [3] it was 10.1 µM; in the assay with HepG2 [4], 2.4 µM; with A549 [5] it was 9.1 µM; with P388, 3.8 µM. The values for the IC50 (in the assay on WEHI-164; in [11]; with MDA-MB-231) were 8.5 µM, 5.4 µM and 5.4 µM, respectively.
In the case of `O=C1C=CC[C@H](/C=C/c2ccccc2)O1` [GONIOTHALAMIN], the IC50 in the assay on MCF7 [2] is 4.5 µM; in the assay with HepG2 [4] it was 1.6 µM; with P388, 3.8 µM; with WEHI-164, 8.5 µM; in assay [11] it was 5.4 µM; in the assay on MDA-MB-231 it was 5.4 µM.
Take `O=C1C=C[C@H](O)[C@H]([C@H](O)[C@H](OC(=O)/C=C/c2ccccc2)c2ccccc2)O1` [HOWIINOL A]: the IC50 with KB [1] was 0.9 µM; in the assay on MCF7 [2] it was 1.1 µM; with HT-29 [3], 2.6 µM; in the assay on HepG2 [4], 1.6 µM; with A549 [5], 1.5 µM.

A word on the IC50: it is the concentration that inhibits the measured activity by half. High values mean a need for much substance, low ones inhibition by little substance.
